Active and inactive are the calls of the source. The rule behind the calls is not given here.
Experiments:
[1] = target: T1, Neuronal acetylcholine receptor; alpha3/beta4 (Homo sapiens) (UniProt P30926+P32297); test: Agonist activity at human alpha3beta4 nAChR expressed in Xenopus oocytes at 10 uM incubated for 8 secs followed by compound washout measured after 241 secs by two-electrode voltage clamp technique; type: cell-based
[2] = Displacement of [3H]epibatidine from Torpedo californica electroplax (alpha1)2beta1gammadelta nAChR after 90 mins by liquid scintillation counting analysis; parameters: species or system Tetronarce californica
[3] = target: T2, Nicotinic acetylcholine receptor alpha1/beta1/epsilon/delta (Mus musculus) (UniProt P04756+P09690+P02716+P20782); test: Agonist activity at mouse muscle alpha1beta1epsilondelta nAChR expressed in Xenopus oocytes at 10 uM incubated for 8 secs followed by compound washout measured after 241 secs by two-electrode voltage clamp technique; type: cell-based
[4] = Displacement of [3H]epibatidine from calf adrenal alpha3beta4 nAChR after 90 mins by liquid scintillation counting analysis; parameters: species or system Bos taurus
[5] = target: T3, Neuronal acetylcholine receptor; alpha4/beta2 (Homo sapiens) (UniProt P17787+P43681); test: Partial agonist activity at human alpha4beta2 nAChR expressed in Xenopus oocytes at 10 uM incubated for 8 secs followed by compound washout measured after 241 secs by two-electrode voltage clamp technique; type: cell-based
[6] = target: T3, Neuronal acetylcholine receptor; alpha4/beta2 (Homo sapiens); test: Antagonist activity at human alpha4beta2 nAChR expressed in Xenopus oocytes assessed as inhibition of acetylcholine-induced effect at 1 uM incubated for 8 secs followed by compound washout measured after 241 secs by two-electrode voltage clamp technique; type: cell-based
[7] = target: Neuronal acetylcholine receptor subunit alpha-7 (Rattus norvegicus, UniProt Q05941); test: Displacement of [3H]methyllycaconitine from Sprague-Dawley rat brain alpha7 nAChR after 120 mins by liquid scintillation counting analysis; type: tissue-based
Sequence of Neuronal acetylcholine receptor subunit alpha-7 (Q05941 whole entry): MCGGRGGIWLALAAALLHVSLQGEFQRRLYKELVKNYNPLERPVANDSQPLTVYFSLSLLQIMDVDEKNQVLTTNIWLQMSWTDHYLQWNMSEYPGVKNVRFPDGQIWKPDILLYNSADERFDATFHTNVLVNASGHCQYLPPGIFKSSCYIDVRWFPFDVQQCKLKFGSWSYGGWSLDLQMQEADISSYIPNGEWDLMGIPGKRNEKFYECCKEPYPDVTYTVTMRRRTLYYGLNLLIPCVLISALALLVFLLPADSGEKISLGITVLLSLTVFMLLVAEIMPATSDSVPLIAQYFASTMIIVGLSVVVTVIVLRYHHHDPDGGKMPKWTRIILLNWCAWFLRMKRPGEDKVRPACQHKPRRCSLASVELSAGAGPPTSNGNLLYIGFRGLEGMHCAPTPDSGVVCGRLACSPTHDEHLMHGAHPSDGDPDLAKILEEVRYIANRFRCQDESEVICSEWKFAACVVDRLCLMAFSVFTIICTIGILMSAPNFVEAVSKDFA
Outline: (§1)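 Radioligand competition binding gave Ki values, reported as mean ± SEM from 2–10 independent experiments.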

[8] = target: T2, Nicotinic acetylcholine receptor alpha1/beta1/epsilon/delta (Mus musculus); test: Antagonist activity at mouse muscle alpha1beta1epsilondelta nAChR expressed in Xenopus oocytes assessed as inhibition of acetylcholine-induced effect at 1 uM incubated for 8 secs followed by compound washout measured after 241 secs by two-electrode voltage clamp technique; type: cell-based
[9] = target: Neuronal acetylcholine receptor subunit alpha-7 (Homo sapiens) (UniProt P36544); test: Antagonist activity at human alpha7 nAChR expressed in Xenopus oocytes assessed as inhibition of acetylcholine-induced effect at 1 uM incubated for 12 secs followed by compound washout measured after 181 secs by two-electrode voltage clamp technique; type: cell-based
Sequence of Neuronal acetylcholine receptor subunit alpha-7 (Homo sapiens) (P36544 whole entry): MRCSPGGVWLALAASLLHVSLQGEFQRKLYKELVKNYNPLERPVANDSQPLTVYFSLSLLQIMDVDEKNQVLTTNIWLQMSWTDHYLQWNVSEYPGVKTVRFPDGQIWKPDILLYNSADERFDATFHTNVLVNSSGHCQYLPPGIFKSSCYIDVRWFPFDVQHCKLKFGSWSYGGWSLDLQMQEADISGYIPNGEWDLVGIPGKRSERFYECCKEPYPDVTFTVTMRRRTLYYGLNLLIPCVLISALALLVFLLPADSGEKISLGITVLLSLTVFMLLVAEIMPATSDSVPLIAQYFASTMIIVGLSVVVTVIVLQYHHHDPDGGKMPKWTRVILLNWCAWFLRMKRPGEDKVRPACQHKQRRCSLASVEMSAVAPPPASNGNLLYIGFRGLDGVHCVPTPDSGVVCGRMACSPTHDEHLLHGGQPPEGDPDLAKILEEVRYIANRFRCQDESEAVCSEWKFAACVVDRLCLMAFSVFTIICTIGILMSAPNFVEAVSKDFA

[10] = target: T1, Neuronal acetylcholine receptor; alpha3/beta4 (Homo sapiens); test: Antagonist activity at human alpha3beta4 nAChR expressed in Xenopus oocytes at 1 uM incubated for 8 secs followed by compound washout measured after 241 secs by two-electrode voltage clamp technique; type: cell-based
[11] = target: Neuronal acetylcholine receptor; alpha4/beta2 (Rattus norvegicus, UniProt P09483+P12390); test: Displacement of [3H]epibatidine from Sprague-Dawley rat brain alpha4beta2 nAChR after 90 mins by liquid scintillation counting analysis; outline: as §1
Sequence of Neuronal acetylcholine receptor; alpha4/beta2 (P09483 whole entry): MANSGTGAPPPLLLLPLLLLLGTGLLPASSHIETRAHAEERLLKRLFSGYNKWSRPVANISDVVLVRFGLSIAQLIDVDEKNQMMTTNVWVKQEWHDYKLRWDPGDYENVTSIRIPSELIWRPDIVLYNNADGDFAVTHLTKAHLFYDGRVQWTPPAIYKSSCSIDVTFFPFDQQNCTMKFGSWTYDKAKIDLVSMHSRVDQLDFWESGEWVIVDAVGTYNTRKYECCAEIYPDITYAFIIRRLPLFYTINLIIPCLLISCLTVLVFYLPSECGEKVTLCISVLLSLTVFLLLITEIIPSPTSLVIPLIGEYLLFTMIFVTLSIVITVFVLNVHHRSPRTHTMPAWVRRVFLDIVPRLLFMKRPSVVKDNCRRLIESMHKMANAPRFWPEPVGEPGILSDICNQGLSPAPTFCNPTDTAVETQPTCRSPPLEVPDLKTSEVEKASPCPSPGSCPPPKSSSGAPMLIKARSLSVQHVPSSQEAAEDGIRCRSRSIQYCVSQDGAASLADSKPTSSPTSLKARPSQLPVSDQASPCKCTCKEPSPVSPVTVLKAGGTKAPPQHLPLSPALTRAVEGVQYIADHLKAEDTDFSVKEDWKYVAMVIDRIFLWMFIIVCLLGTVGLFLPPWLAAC
Sequence of Neuronal acetylcholine receptor; alpha4/beta2 (P12390 whole entry): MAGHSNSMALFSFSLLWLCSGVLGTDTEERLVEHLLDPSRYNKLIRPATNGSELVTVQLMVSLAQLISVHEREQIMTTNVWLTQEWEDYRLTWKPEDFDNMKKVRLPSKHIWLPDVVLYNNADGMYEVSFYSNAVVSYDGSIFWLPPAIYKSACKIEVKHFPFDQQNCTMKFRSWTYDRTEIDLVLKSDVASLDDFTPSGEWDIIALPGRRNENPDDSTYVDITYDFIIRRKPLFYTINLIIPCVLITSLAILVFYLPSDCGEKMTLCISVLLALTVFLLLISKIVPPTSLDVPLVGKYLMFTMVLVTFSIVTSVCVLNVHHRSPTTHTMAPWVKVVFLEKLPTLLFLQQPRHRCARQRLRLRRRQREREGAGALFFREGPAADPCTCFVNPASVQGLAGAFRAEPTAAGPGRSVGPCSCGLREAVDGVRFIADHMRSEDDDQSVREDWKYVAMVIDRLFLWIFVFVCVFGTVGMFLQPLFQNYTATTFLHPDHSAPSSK

[12] = target: T2, Nicotinic acetylcholine receptor alpha1/beta1/epsilon/delta (Mus musculus); test: Agonist activity at mouse muscle alpha1beta1epsilondelta nAChR expressed in Xenopus oocytes at 1 uM incubated for 8 secs followed by compound washout measured after 241 secs by two-electrode voltage clamp technique; type: cell-based
[13] = target: Neuronal acetylcholine receptor subunit alpha-7 (Homo sapiens) (UniProt P36544); test: Agonist activity at human alpha7 nAChR expressed in Xenopus oocytes at 1 uM incubated for 12 secs followed by compound washout measured after 181 secs by two-electrode voltage clamp technique; type: cell-based
[14] = target: T3, Neuronal acetylcholine receptor; alpha4/beta2 (Homo sapiens); test: Partial agonist activity at human alpha4beta2 nAChR expressed in Xenopus oocytes at 1 uM incubated for 8 secs followed by compound washout measured after 241 secs by two-electrode voltage clamp technique; type: cell-based
[15] = target: T1, Neuronal acetylcholine receptor; alpha3/beta4 (Homo sapiens); test: Agonist activity at human alpha3beta4 nAChR expressed in Xenopus oocytes at 1 uM incubated for 8 secs followed by compound washout measured after 241 secs by two-electrode voltage clamp technique; type: cell-based
[16] = target: Neuronal acetylcholine receptor subunit alpha-7 (Homo sapiens) (UniProt P36544); test: Agonist activity at human alpha7 nAChR expressed in Xenopus oocytes at 10 uM incubated for 12 secs followed by compound washout measured after 181 secs by two-electrode voltage clamp technique; type: cell-based

| Structure (SMILES) | Activity [1] | Ki [2] [nM] | Activity [3] | Ki [4] [nM] | Activity [5] | antagonist activity (active/inactive) [6] | Ki [7] [nM] | inhibition [8] | inhibition [9] | Activity [10] | Ki [11] [nM] | Activity [16] | Activity [12] | Activity [13] | Activity [14] | Activity [15] |
| --- | --- | --- | --- | --- | --- | --- | --- | --- | --- | --- | --- | --- | --- | --- | --- | --- |
| O=C(C#Cc1ccc2c(c1)OCO2)N1C[C@@H]2CNC[C@@H](C2)C1 | inactive | > 5000 | inactive | > 1000 | Active | Active | > 1000 | inactive | inactive | inactive | 3.1 |  |  |  |  |  |
| O=C(Cc1ccc2c(c1)OCO2)N1C[C@@H]2CNC[C@@H](C2)C1 | inactive | > 5000 | inactive | > 1000 | Active |  | > 1000 | inactive | inactive | inactive | 13.2 |  | inactive | inactive | Active | inactive |
| COc1ccc(C#CC(=O)N2C[C@@H]3CNC[C@@H](C3)C2)cc1OC | inactive | > 5000 | inactive | > 1000 | Active | Active | > 1000 | Active | inactive | inactive | 2.1 |  |  |  |  |  |
| O=C(c1ccc(-c2ccncc2)cc1)N1C[C@@H]2CNC[C@@H](C2)C1 | inactive | > 5000 | inactive | > 1000 | Active | Active | > 1000 | inactive | inactive | inactive | 7.1 |  | inactive | inactive | Active | inactive |
| O=C(Cc1ccncc1)N1C[C@@H]2CNC[C@@H](C2)C1 | inactive | > 5000 | inactive | > 1000 | Active |  | > 1000 | inactive | inactive | inactive | 14.4 |  | inactive | inactive | Active | inactive |
| O=C(c1ccc(-c2cccnc2)cc1)N1C[C@@H]2CNC[C@@H](C2)C1 | inactive | > 5000 | inactive | > 1000 | Active | Active | > 1000 | inactive | inactive | inactive | 25 |  | inactive | inactive | Active | inactive |
| O=C(/C=C/c1cccnc1)N1C[C@@H]2CNC[C@@H](C2)C1 | inactive | > 5000 | inactive | > 1000 | Active |  | > 1000 | inactive | inactive | inactive | 32.6 |  | inactive | inactive | Active | inactive |
| O=C(Cc1cccnc1)N1C[C@@H]2CNC[C@@H](C2)C1 | inactive | > 5000 | inactive | > 1000 | Active |  | > 1000 | inactive | inactive | inactive | 11.2 |  | inactive | inactive | Active | inactive |

More lines, main results first:

| Activity [1] | Ki [2] [nM] | Activity [3] | Ki [4] [nM] | Activity [5] | antagonist activity (active/inactive) [6] | Ki [7] [nM] | inhibition [8] | inhibition [9] | Activity [10] | Ki [11] [nM] | Activity [16] | Structure (SMILES) | Activity [12] | Activity [13] | Activity [14] | Activity [15] |
| --- | --- | --- | --- | --- | --- | --- | --- | --- | --- | --- | --- | --- | --- | --- | --- | --- |
| inactive | > 5000 | inactive | > 1000 | Active | Active | > 1000 | inactive | inactive | inactive | 0.991 |  | COc1ccc(C#CC(=O)N2C[C@@H]3CNC[C@@H](C3)C2)cc1Cl |  |  |  |  |
| inactive | > 10000 | inactive | > 5000 | Active |  | > 5000 | inactive | inactive | inactive | 55.1 |  | O=C(/C=C/c1ccccc1)N1C[C@@H]2CNC[C@@H](C2)C1 | inactive | inactive | Active | inactive |
| Active |  | inactive |  |  | Active | > 10000 | inactive | inactive |  | 1.2 | Active | O=C([C@@H]1C[C@H]1c1ccccc1)N1C[C@@H]2CNC[C@@H](C2)C1 |  |  |  |  |
| inactive | > 5000 | inactive | > 1000 | Active | Active | > 1000 | inactive | inactive | inactive | 5.6 |  | O=C(c1ccc(-n2ccnc2)cc1)N1C[C@@H]2CNC[C@@H](C2)C1 | inactive | inactive | Active | inactive |
| inactive | > 5000 | inactive | > 5000 | Active | Active | > 5000 | inactive | inactive | inactive | 22.9 |  | CS(=O)(=O)c1ccc(CC(=O)N2C[C@@H]3CNC[C@@H](C3)C2)cc1 | inactive | inactive | Active | inactive |
